In ChEMBL document CHEMBL1153770, “Chemical constituents of Heteroplexis micocephala” (J Nat Prod, 2009):
pIC50: −log10 of the molar value. Active and inactive are the calls of the source. No cut-off for these calls is given here.

Experiments:
Rattus norvegicus = species: Rattus norvegicus; assay: Antiinflammatory activity in rat PMNCs assessed as inhibition of platelet activating factor-induced beta-glucuronidase release at 10 uM treated 15 mins before PAF challenge after 10 mins; format: functional
[1] = tested on: Human immunodeficiency virus 1; assay: Antiviral activity against HIV1 NL4-3 co-transfected with VSV glycoprotein plasmid in human 293T cells after 48 hrs by luciferase reporter gene assay; format: functional, organism-based; details: for IC50: 293t; for pIC50: Human immunodeficiency virus 1, NL4-3, HEK-293T, 48 h, read-out: IC50
Procedure, shortened: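 Env-deficient pNL4-3.luc.R-E- HIV-1 vector pseudotyped with VSV-G, made by co-transfecting 293T cells, quantified by p24 ELISA and diluted to 0.2 ng p24/mL. Target 293T cells were seeded at 6 × 10^4 per well one day before infection. Compounds were preincubated with cells 15 min before adding virus, with a solvent-only blank. Cells were lysed 48 h post-infection.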

A2780 = assay: Cytotoxicity against human A2780 cells after 96 hrs by MTT assay; format: functional, cell-based; details: for IC50: a2780; for pIC50: Homo sapiens, A2780, 96 h, read-out: IC50
[2] = target: T1, Tyrosine-protein phosphatase non-receptor type 1 (Homo sapiens) (UniProt P18031); assay: Inhibition of GST-tagged human recombinant PTP1B assessed as paranitrophenol accumulation at 10 uM after 10 mins by spectrophotometry
T1 sequence (whole entry): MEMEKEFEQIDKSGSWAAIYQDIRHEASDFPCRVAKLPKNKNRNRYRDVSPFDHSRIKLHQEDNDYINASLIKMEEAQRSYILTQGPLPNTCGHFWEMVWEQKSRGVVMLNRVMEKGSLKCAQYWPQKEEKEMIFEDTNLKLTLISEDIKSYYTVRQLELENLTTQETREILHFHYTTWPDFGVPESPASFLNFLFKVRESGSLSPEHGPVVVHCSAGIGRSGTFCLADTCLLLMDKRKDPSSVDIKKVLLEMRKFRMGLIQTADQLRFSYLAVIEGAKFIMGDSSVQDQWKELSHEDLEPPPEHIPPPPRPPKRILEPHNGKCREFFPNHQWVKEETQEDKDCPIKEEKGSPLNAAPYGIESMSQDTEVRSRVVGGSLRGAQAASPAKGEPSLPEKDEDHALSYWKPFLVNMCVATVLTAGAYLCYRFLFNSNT

Liver microsomes = assay: Antioxidant activity in rat liver microsomes assessed as inhibition of Fe(2+)-cystine-induced lipid peroxidation at 10 uM pretreated for 15 mins before Fe2+ challenge after 15 mins by TBA assay; format: functional; details: Microsome
PC-12 = assay: Neuroprotective activity against glutamate-induced rat PC12 cell death at 10 uM pretreated for 24 hrs before glutamate challenge after 24 hrs by MTT assay; format: functional, cell-based

`C/C1=C/CC(C)(C)[C@@H]2CC[C@@](C)(O)/C2=C/C1=O` was tested, and the Activity (Rattus norvegicus) was “inactive”, the IC50 [1] was “Not Active” and the IC50 (A2780) was “Not Active”. For the same compound, the Activity [2] was “inactive”, the Activity (Liver microsomes) was “inactive” and the Activity (PC-12) was “inactive”.

`C[C@]12C[C@@H](c3ccoc3)OC(=O)[C@@H]1CC[C@@]13COC(=O)[C@@H]1C=CC(=O)[C@H]23` [8-EPIRHYNCHOSPERIN A] was tested, and the Activity (Rattus norvegicus) was “inactive”, the IC50 [1] was “Not Active” and the IC50 (A2780) was “Not Active”. The Activity [2] was “inactive”, the Activity (Liver microsomes) was “inactive” and the Activity (PC-12) was “inactive”.

For `CC(C)=C[C@@H]1C/C(=C\CC/C(C)=C/CCC2=CC(=O)OC2)C(=O)O1` [HETEROPLEXISOLIDE A], the Activity (Rattus norvegicus) was “inactive”, the IC50 [1] was “Not Active” and the IC50 (A2780) was “Not Active”. The Activity [2] was “inactive”, the Activity (Liver microsomes) was “inactive” and the Activity (PC-12) was “inactive”.

`CCOC(C)(C)CC(=O)c1cc(C(C)=O)ccc1OC` was tested, and the Activity (Rattus norvegicus) was “inactive”, the IC50 [1] was “Not Active” and the IC50 (A2780) was “Not Active”. The Activity [2] was “inactive”, the Activity (Liver microsomes) was “inactive” and the Activity (PC-12) was “inactive”.

For `C/C=C(/C)C(=O)OC/C=C/c1cc(OC)c(OC(=O)[C@@H](C)CC)c(OC)c1`, the Activity (Rattus norvegicus) was “inactive”, the IC50 [1] was “Not Active” and the IC50 (A2780) was “Not Active”. The Activity [2] was “inactive”, the Activity (Liver microsomes) was “inactive” and the Activity (PC-12) was “inactive”.

For `C/C=C(/C)C(=O)OC/C=C/c1cc(OC)c(OC)c(OC)c1`, the Activity (Rattus norvegicus) was “inactive”, the IC50 [1] was “Not Active” and the IC50 (A2780) was “Not Active”. For the same compound, the Activity [2] was “inactive”, the Activity (Liver microsomes) was “inactive” and the Activity (PC-12) was “inactive”.

With `CC(=O)CC/C=C1\C[C@@H](C=C(C)C)OC1=O` [HETEROPLEXISOLIDE E] the Activity (Rattus norvegicus) was “inactive”, the IC50 [1] was “Not Active” and the IC50 (A2780) was “Not Active”. For the same compound, the Activity [2] was “inactive”, the Activity (Liver microsomes) was “inactive” and the Activity (PC-12) was “inactive”.

Work on `CC[C@@]1(O)C(=O)OCc2c1cc1n(c2=O)Cc2cc3ccccc3nc2-1` [CAMPTOTHECIN] yielded a pIC50 (A2780) of 6.55.

`Cc1cn([C@H]2C[C@H](N=[N+]=[N-])[C@@H](CO)O2)c(=O)[nH]c1=O` [ZIDOVUDINE] showed a pIC50 [1] of 7.32.

In the case of `COc1ccc(C(C)=O)cc1C(=O)CC(C)(C)O`, the Activity (Rattus norvegicus) was “inactive”, the IC50 [1] was “Not Active” and the IC50 (A2780) was “Not Active”. The Activity [2] was “inactive”, the Activity (Liver microsomes) was “inactive” and the Activity (PC-12) was “inactive”.

With `C/C=C(/C)C(=O)OC/C=C/c1cc(OC)c(OC(=O)/C(C)=C\C)c(OC)c1` the Activity (Rattus norvegicus) was “inactive”, the pIC50 [1] was 5.39 and the IC50 (A2780) was “Not Active”. For the same compound, the Activity [2] was “inactive”, the Activity (Liver microsomes) was “inactive” and the Activity (PC-12) was “inactive”.

In the case of `CC(C)=C[C@@H]1OC(=O)/C(=C/CC/C(C)=C/CCC2=CC(=O)OC2)[C@@H]1O` [HETEROPLEXISOLIDE C], the Activity (Rattus norvegicus) was “inactive”, the IC50 [1] was “Not Active” and the IC50 (A2780) was “Not Active”. The Activity [2] was “inactive”, the Activity (Liver microsomes) was “inactive” and the Activity (PC-12) was “inactive”.

`CC(C)=C[C@@H]1OC(=O)[C@H](/C=C/C/C(C)=C/CCC2=CC(=O)OC2)[C@@H]1O` [HETEROPLEXISOLIDE D] was tested, and the Activity (Rattus norvegicus) was “inactive”, the IC50 [1] was “Not Active” and the pIC50 (A2780) was 5.36. The Activity [2] was “inactive”, the Activity (Liver microsomes) was “inactive” and the Activity (PC-12) was “inactive”.

With `C/C1=C/CC(C)(C)[C@@H]2CC[C@](C)(O)/C2=C/C1=O` the Activity (Rattus norvegicus) was “inactive”, the IC50 [1] was “Not Active” and the IC50 (A2780) was “Not Active”. For the same compound, the Activity [2] was “inactive”, the Activity (Liver microsomes) was “inactive” and the Activity (PC-12) was “inactive”.

With `C=C(CC/C=C1\C[C@@H](C=C(C)C)OC1=O)C(O)CCC1=CC(=O)OC1` (stereo not given in full) [HETEROPLEXISOLIDE B] the Activity (Rattus norvegicus) was “inactive”, the IC50 [1] was “Not Active” and the IC50 (A2780) was “Not Active”. The Activity [2] was “inactive”, the Activity (Liver microsomes) was “inactive” and the Activity (PC-12) was “inactive”.
